Activity calls are given as the source filed them.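 Rule for the calls, unless noted: active = viability loss from added drug above about 55%, and viability with drug at most 40%, in both replicates (limit read from the data, passing the limit was not always enough); inconclusive = both conditions met in only one replicate; inactive = neither replicate meets both conditions.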
Experiments:
[1] = molecular target: Pantothenate synthetase (Mycobacterium tuberculosis (strain ATCC 25618 / H37Rv)) (UniProt P9WIL5); assay: Coupled enzyme confirmation of inhibitors against recombinant Mtb PanC (AID 375; call rule not given here;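 note: 0% = full reaction with vehicle and 100% = no enzyme background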); conditions: coupled enzyme assay; at 10 µM, stronger effect = higher value
Chain of Pantothenate synthetase (Mycobacterium tuberculosis (strain ATCC 25618 / H37Rv)) (P9WIL5 whole entry, looked up): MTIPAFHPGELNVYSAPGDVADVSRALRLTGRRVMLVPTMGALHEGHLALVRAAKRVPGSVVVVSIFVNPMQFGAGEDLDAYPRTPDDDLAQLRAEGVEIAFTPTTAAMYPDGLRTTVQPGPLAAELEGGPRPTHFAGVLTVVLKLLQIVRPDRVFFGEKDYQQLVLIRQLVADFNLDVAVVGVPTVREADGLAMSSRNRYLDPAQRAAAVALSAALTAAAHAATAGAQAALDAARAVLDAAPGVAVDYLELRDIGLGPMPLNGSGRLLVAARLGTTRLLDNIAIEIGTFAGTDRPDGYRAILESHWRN

[2] = Her2 expression decrease, cell viability multiplex – SKBR3 breast tumor cells, AlphaScreen, ATP viability, primary screen (AID 461;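 active = Her2 level under about 52% in both replicate screens, with viability over 70% of control, limit read from the data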;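 for Her2 level: lower value means less Her2 protein in the cells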;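 for viability: percent of carrier control wells set as 100% viability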); conditions: SKBR3 Her2 protein level, 18-24 h, measured here: SKBR3 viability, ATP luminescence, at 10 µM
[3] = molecular target: Receptor tyrosine-protein kinase erbB-2 (Homo sapiens) (UniProt P04626); assay: as above; conditions: 18-24 h, at 10 µM, stronger effect = lower value
Chain of Receptor tyrosine-protein kinase erbB-2 (Homo sapiens) (P04626 whole entry, looked up): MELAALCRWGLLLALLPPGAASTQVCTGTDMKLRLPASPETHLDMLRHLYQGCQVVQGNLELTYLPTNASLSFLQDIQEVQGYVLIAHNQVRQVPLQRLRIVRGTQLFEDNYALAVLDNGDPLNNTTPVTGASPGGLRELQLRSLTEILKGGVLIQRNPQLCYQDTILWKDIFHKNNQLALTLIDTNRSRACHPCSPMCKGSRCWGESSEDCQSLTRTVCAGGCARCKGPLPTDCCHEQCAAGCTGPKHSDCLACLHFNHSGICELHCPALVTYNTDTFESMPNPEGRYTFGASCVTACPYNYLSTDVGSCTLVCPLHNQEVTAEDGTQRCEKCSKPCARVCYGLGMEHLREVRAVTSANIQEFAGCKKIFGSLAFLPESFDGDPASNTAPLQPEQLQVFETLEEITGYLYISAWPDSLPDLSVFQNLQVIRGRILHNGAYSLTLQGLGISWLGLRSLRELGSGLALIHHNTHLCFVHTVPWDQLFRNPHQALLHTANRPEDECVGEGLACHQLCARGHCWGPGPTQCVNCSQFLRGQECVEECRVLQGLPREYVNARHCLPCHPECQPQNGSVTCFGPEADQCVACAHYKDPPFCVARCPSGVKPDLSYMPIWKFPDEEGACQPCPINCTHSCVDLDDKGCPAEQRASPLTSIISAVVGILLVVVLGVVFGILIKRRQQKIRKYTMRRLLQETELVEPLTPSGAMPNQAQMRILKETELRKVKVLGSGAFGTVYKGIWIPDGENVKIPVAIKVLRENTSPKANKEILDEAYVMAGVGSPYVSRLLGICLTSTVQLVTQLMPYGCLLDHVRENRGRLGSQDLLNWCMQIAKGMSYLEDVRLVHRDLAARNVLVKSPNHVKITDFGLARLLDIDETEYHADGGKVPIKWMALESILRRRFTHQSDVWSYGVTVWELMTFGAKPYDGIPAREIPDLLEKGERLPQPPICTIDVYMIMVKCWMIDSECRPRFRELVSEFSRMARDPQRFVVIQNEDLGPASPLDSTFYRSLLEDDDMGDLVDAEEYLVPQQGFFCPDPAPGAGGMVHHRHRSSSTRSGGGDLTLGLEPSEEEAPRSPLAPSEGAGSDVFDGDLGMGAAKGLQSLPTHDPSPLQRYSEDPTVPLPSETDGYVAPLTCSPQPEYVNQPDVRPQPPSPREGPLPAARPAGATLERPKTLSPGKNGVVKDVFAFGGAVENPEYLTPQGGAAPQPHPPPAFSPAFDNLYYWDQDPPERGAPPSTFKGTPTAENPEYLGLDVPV

[4] = reduced viability of SK-BR-3 breast cancer cells – cell-based, 24 h, human, pilot screen (AID 572;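 active = viability at or below 10% of carrier control in both of two separate runs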;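 note: compound exposure lasted between 18 and 24 h rather than exactly 24 h; 100% = carrier-treated control wells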); conditions: SK-BR-3 viability, CellTiter-Glo luminescence, at 10 µM, stronger effect = lower value
[5] = HUVEC growth inhibition – cell-based, human, primary screen (AID 575;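 active = viability at or below 30% in both replicate assays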;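 note: 100% = median of untreated cell wells with 0.1% DMSO on each plate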); conditions: HUVEC proliferation, CellTiter-Glo luminescence, 72 h; at 10 µM; stronger effect = lower value
How it was run: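 System: primary human umbilical vein endothelial cells; Quantity: 1250 endothelial cells in each well; Buffer or medium: supplemented EBM, 2% fetal bovine serum; Doses: one dose, 10 µM final, 0.1% DMSO; Incubation: 72 h compound incubation; Technique: ATP-based CellTiter-Glo luminescent read; Evaluation: percent of median DMSO-control luminescence; Controls: vehicle and MePR control wells.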

[6] = H69AR cell proliferation blockers – human, duplicate replicates, primary screen (AID 580;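 active = viability at or under a set limit in both replicates, limit being median viability minus 3 SD, cut at about 48% in these data, passing the limit was not always enough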;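 note: 100% = mean luminescence of untreated wells and 0% = no signal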); conditions: H69AR lung tumor cells viability, ATP luminescence, 72 h; at 10 µM; stronger effect = lower value
[7] = MRP1 drug-resistance reversers in H69AR cells – cell-based, doxorubicin co-treatment, pilot screen (AID 601); conditions: CellTiter-Glo, 72 h, at 10 µM; for differential viability (reversal): stronger effect = higher value
[8] = yeast transport mutant growth inhibition pilot in 384-well plates, post-Golgi transport modulator project (AID 636; in the data active = inhibition above about 31%); conditions: absorbance 615 nm, about 18 h, stronger effect = higher value
[9] = growth suppression of yeast trafficking mutant, preliminary HTS, modulators of trafficking downstream of Golgi apparatus project, 1536-format plate, OD 615 nm (AID 637; in the data active = inhibition above about 30%); conditions: yeast transport mutant growth, absorbance 615 nm, 18 h; stronger effect = higher value
[10] = H69AR cells + 2 uM doxorubicin, measured here: viability with 2 uM doxorubicin, stronger effect = lower value
[11] = H69AR cells, compound alone cytotoxicity

SMILES | inhibition [1] | viability [2] [%] | Her2 level [3] | viability [4] | viability [5] | viability [6] | differential viability (reversal) ([7]; H69AR cells + 2 uM doxorubicin) | viability [7, 10] [%] | viability [7, 11] [%] | inhibition [8] | inhibition [9]
CC1=C(C(=O)N2CCC3(CC2)OCCO3)C2(CCC(C)CC2)OC1=O (stereo not given) | 0% (inactive) | 92.5 | 102% (inactive) | 92.5% (inactive) | 101% (inactive) | 98.4% (inactive) | -4.92% (inactive) | 103 | 98.4 | -0.77% (inactive) | 0.17% (inactive)
Oc1ccc(C2NCc3ccccc3-n3cccc32)cc1Cl (stereo not given) | 0% (inactive) | 98.5 | 74.5% (inactive) | 98.5% (inactive) | 112% (inactive) | 83.8% (inactive) | 1.1% (inactive) | 82.7 | 83.8 | -6.18% (inactive) | -3.17% (inactive)
COc1ccccc1N(CC(=O)NC1CCCCC1)C(=O)c1cnn(C(C)C)c1 | 7% (inactive) | 96.5 | 104% (inactive) | 96.5% (inactive) | 103% (inactive) | 106% (inactive) | 8.82% (inactive) | 97.2 | 106 | 1.08% (inactive) | -5.24% (inactive)
O=C(CCCOc1ccc(Cl)cc1Cl)N1CCC2(CC1)OCCO2 | 0% (inactive) | 106 | 96.5% (inactive) | 106% (inactive) | 93.3% (inactive) | 92.5% (inactive) | 11.1% (inactive) | 81.5 | 92.5 | -5% (inactive) | -2% (inactive)
CCCCn1c(O)c(C(C)=Nc2cccc(C(=O)O)c2)c(=O)[nH]c1=O | 0% (inactive) | 108 | 106% (inactive) | 108% (inactive) | 89.4% (inactive) | 105% (inactive) | 4.39% (inactive) | 100 | 105 | -2.11% (inactive) | 9.02% (inactive)
COc1ccc(S(=O)(=O)NC(CC(=O)N2CCC3(CC2)OCCO3)c2ccco2)cc1 (stereo not given) | 0% (inactive) | 134 | 106% (inactive) | 134% (inactive) | 101% (inactive) | 93.9% (inactive) | 5.91% (inactive) | 88 | 93.9 | -8.77% (inactive) | -0.48% (inactive)
CC(=NCc1ccc2c(c1)OCO2)c1c(O)n(C)c(=O)n(C)c1=O | 6% (inactive) | 94 | 90% (inactive) | 94% (inactive) | 92.8% (inactive) | 98% (inactive) | 1.15% (inactive) | 96.9 | 98 | -4.42% (inactive) | -2% (inactive)
COc1ccc(CC2C(=O)NC(=O)NC2=O)c(OC)c1 | 2% (inactive) | 96.5 | 113% (inactive) | 96.5% (inactive) | 114% (inactive) | 106% (inactive) | 4.86% (inactive) | 101 | 106 | 2.8% (inactive) | -1.75% (inactive)
Cc1ccc(C2SCC(=O)Nc3c2c(=O)[nH]n3C2CCOC(C)(C)C2)cc1 (stereo not given) | 0% (inactive) | 100 | 92% (inactive) | 100% (inactive) | 90.9% (inactive) | 98.2% (inactive) | 11.2% (inactive) | 87 | 98.2 | -5.66% (inactive) | 5.83% (inactive)
CCn1c(C)c(C(=O)O)c2cc(OC)ccc21 | 4% (inactive) | 88.5 | 76% (inactive) | 88.5% (inactive) | 105% (inactive) | 96.1% (inactive) | -4.98% (inactive) | 101 | 96.1 | -3.2% (inactive) | -0.65% (inactive)
CCOc1ccc(-n2c(O)c(C=NCCN(CC)CC)c(=O)[nH]c2=O)cc1 | 0% (inactive) | 87 | 105% (inactive) | 87% (inactive) | 100% (inactive) | 103% (inactive) | -0.4% (inactive) | 103 | 103 | 2.13% (inactive) | -8.06% (inactive)
CCOC(=O)C1CCCCC12C(C#N)=C(N)Oc1n[nH]c(C)c12 (stereo not given) | 0% (inactive) | 91.5 | 94.5% (inactive) | 91.5% (inactive) | 96% (inactive) | 93.3% (inactive) | -6.3% (inactive) | 99.6 | 93.3 | 0.66% (inactive) | 25.1% (inactive)
COC(=O)c1cncn1C(C)c1ccccc1 (stereo not given) | 0% (inactive) | 88.5 | 80.5% (inactive) | 88.5% (inactive) | 108% (inactive) | 95% (inactive) | 6.07% (inactive) | 88.9 | 95 | -4.46% (inactive) | -5.25% (inactive)
CCCCCCn1c(O)c(C=NC2CCN(Cc3ccccc3)CC2)c(=O)[nH]c1=O | 0% (inactive) | 83 | 67.5% (inactive) | 83% (inactive) | 72.3% (inactive) | 74.8% (inactive) | 5.99% (inactive) | 68.8 | 74.8 | -1.05% (inactive) | 4.84% (inactive)
O=C1OCCC1NC1=NCCC1 (stereo not given) | 0% (inactive) | 92 | 91% (inactive) | 92% (inactive) | 111% (inactive) | 100% (inactive) | 13.1% (inactive) | 87.1 | 100 | -0.78% (inactive) | -5.41% (inactive)
Cc1nn(-c2ccccc2)c2c1CC1(C(=O)N(C)C(=O)N(C)C1=O)C1CCCCN21 (stereo not given) | 0% (inactive) | 97 | 114% (inactive) | 97% (inactive) | 91.7% (inactive) | 84.7% (inactive) | -12% (inactive) | 96.7 | 84.7 | -4.86% (inactive) | -2.13% (inactive)
CC(=O)N1CC(=O)Nc2ccc(Cl)cc2C1c1ccc(F)cc1 (stereo not given) | 0% (inactive) | 92.5 | 102% (inactive) | 92.5% (inactive) | 88.5% (inactive) | 97.5% (inactive) | 25.5% (inactive) | 72 | 97.5 | -3.29% (inactive) | -3.45% (inactive)
CCCCn1c(O)c(C(C)=NCCc2ccccc2)c(=O)[nH]c1=O | 0% (inactive) | 88.5 | 89.5% (inactive) | 88.5% (inactive) | 95.6% (inactive) | 100% (inactive) | 4.16% (inactive) | 95.9 | 100 | -0.26% (inactive) | 9.51% (inactive)
Cc1ccc(OCC(=O)NCCN2CCN(C(=O)COc3ccc(C)cc3)CC2)cc1 | 0% (inactive) | 124 | 106% (inactive) | 124% (inactive) | 88.5% (inactive) | 95.2% (inactive) | 1.29% (inactive) | 93.9 | 95.2 | -1.76% (inactive) | -5.56% (inactive)
N#Cc1ccccc1Cn1cc(C(=O)C2CC2)c2ccccc21 | 0% (inactive) | 86 | 103% (inactive) | 86% (inactive) | 81.5% (inactive) | 59.4% (inactive) | -32.4% (inactive) | 91.8 | 59.4 | -3.38% (inactive) | -5.5% (inactive)
CCN1CCN(Cc2cc(Br)cc(OC)c2O)CC1 | 7% (inactive) | 93.5 | 114% (inactive) | 93.5% (inactive) | 110% (inactive) | 94.2% (inactive) | -2.88% (inactive) | 97.1 | 94.2 | -3.2% (inactive) | -6.19% (inactive)
Cc1ccc(-c2nc(CS(=O)CC(=O)N3CCC4(CC3)OCCO4)c(C)o2)cc1 (stereo not given) | 0% (inactive) | 92.5 | 99% (inactive) | 92.5% (inactive) | 96.4% (inactive) | 85.1% (inactive) | -10.6% (inactive) | 95.7 | 85.1 | -4.42% (inactive) | -0.79% (inactive)
CSc1ccc(CNC2CN3CCC2CC3)cc1 (stereo not given) | 0% (inactive) | 89.5 | 93.5% (inactive) | 89.5% (inactive) | 91.2% (inactive) | 89.1% (inactive) | 7.31% (inactive) | 81.8 | 89.1 | -3.47% (inactive) | -3.77% (inactive)
O=C(Cn1c2c(c(-c3ccccc3Cl)cc1=O)CCC2)N1CCC2(CC1)OCCO2 | 6% (inactive) | 102 | 115% (inactive) | 102% (inactive) | 108% (inactive) | 96.8% (inactive) | -15.4% (inactive) | 112 | 96.8 | -1.18% (inactive) | -6.61% (inactive)
CCCCn1c(O)c(C(CC)=Nc2cccc(C(=O)O)c2)c(=O)[nH]c1=O | 0% (inactive) | 97.5 | 92% (inactive) | 97.5% (inactive) | 96.9% (inactive) | 102% (inactive) | 9.65% (inactive) | 92.6 | 102 | -2.67% (inactive) | -4.13% (inactive)
COc1ccc(CN2CCN(c3ccccc3F)CC2)c(OC)c1 | 1% (inactive) | 92 | 88% (inactive) | 92% (inactive) | 91.1% (inactive) | 128% (inactive) | 42.5% (inactive) | 85.4 | 128 | -4.46% (inactive) | -0.98% (inactive)
CC(=NCCCO)c1c(O)n(Cc2ccccc2)c(=O)[nH]c1=O | 0% (inactive) | 95 | 94% (inactive) | 95% (inactive) | 98.6% (inactive) | 94.4% (inactive) | 4.15% (inactive) | 90.2 | 94.4 | -4.61% (inactive) | 3.67% (inactive)
CC(C)CC12CN3CCN(CC(C3)/C1=N/O)C2 | 0% (inactive) | 107 | 101% (inactive) | 107% (inactive) | 108% (inactive) | 96.4% (inactive) | 8.57% (inactive) | 87.8 | 96.4 | -5.54% (inactive) | -0.98% (inactive)
O=C(O)C1(c2ccc(Cl)cc2)CCC1 | 0% (inactive) | 109 | 91.5% (inactive) | 109% (inactive) | 97.2% (inactive) | 91.7% (inactive) | -1.85% (inactive) | 93.6 | 91.7 | -6.13% (inactive) | -3.02% (inactive)
Cc1nn(Cc2ccccc2Cl)c(Cl)c1C(=O)OCC(=O)NCc1ccco1 | 0% (inactive) | 85 | 76% (inactive) | 85% (inactive) | 98.6% (inactive) | 85.6% (inactive) | -6.68% (inactive) | 92.3 | 85.6 | -3.2% (inactive) | -0.82% (inactive)

From PubChem BioAssay
